Compounds with a hit are over-represented: about 2.1% of the library has one in this group of screens.
PKD1 inh = blocks activity of human protein kinase D1; PKD1 kinase fluorescence polarization assay; inhibition, % (test concentration not listed); 0.056% of 200,000 active; AID 797; in the data active = inhibition above about 50%
Autophagy HCS = modulators of autophagy. calls only at 10 µM (by protocol). 0.98% of 190,000 active. AID 463193. MEF GFP-LC3 puncta imaging; test concentration mostly 10 µM;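 active = percentage of spot-positive cells more than 3 SD above its plate mean, without a fluorescence outlier flag or 80% toxicity; inconclusive = no clear call, values can overlap the other calls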
INS promoter inh = TRM-6 insulin promoter activity inhibition | TRM-6 cells, insulin promoter-eGFP reporter, imaging; reporter expression induced with tamoxifen | inhibition, % at 2 µM | 0.9% of 130,000 active | AID 1273;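 active = inhibition above the mean plus 3 SD, with well images judged a real hit on visual review, cut at about 60% in these data, passing the limit was not always enough; inconclusive = inhibition over the cutoff but images rejected on review; inactive = inhibition not above the cutoff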
Ins promoter up = MIN6 insulin promoter up-regulation; MIN6 insulin promoter-GFP reporter, high-content imaging; hits give high values; 0.3% of 190,000 active; z-score at 5 µM; AID 1625;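 active = z-score above 3 at 5 µM with at least 500 cells counted in the well; inconclusive = wells under 500 cells, flagged as cytotoxic or low count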
RBBP9 inhibitor = human RBBP9 hydrolase inhibition | inhibition, % at 7.94 µM | 0.2% of 220,000 active | recombinant RBBP9, FP-Rh probe fluorescence polarization | AID 1515;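 active = inhibition above the campaign mean of all tested compounds plus 3 SD, cut at about 14% in these data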
Target sequence (O75884 whole entry, looked up): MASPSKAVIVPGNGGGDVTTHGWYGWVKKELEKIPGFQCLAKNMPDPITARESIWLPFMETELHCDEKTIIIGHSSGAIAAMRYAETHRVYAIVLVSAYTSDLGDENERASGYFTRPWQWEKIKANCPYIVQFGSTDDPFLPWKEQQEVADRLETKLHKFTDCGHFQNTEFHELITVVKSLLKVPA
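System: RBBP9 protein | Quantity: 2.5 µM RBBP9 dispensing solution, before mixing | Reagent: FP-Rh probe, 375 nM dispensing solution | Timing: Enzyme-compound preincubation 30 min, then probe labeling 45 min, 25 °C | Measured by: Fluorescence polarization | Read-out: % inhibition | Replication: One well per compound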
Arbovirus anti = blocks arbovirus infection. 0.37% of 200,000 active. arbovirus infection cell-based antiviral screen. inhibition, % at 10 µM; in the data active = inhibition above about 30%
Of the large screens only hits and unclear results are named; the others gave an inactive call.

CCN(CCn1cccn1)C(=O)CC1C(=O)NCCN1Cc1cc(OC)cc(OC)c1 (stereo not given)	none (no result: INS promoter inh)
COc1cccc(CCC(=O)O)c1OC	INS promoter inh 89 (no result: Ins promoter up)
CCCNC(=O)CN(CCc1ccccc1)S(C)(=O)=O	none
COc1ccccc1CNC(=O)COc1ccccc1OC	none
O=C(CN1C(=O)/C(=C\c2cccs2)SC1=S)Nc1cccc(C(=O)O)c1	none (no result: PKD1 inh, Autophagy HCS, INS promoter inh, Arbovirus anti)
CCc1nnc(NS(=O)(=O)c2ccc(NC(=O)c3cccc4ccccc34)cc2)s1	none
Cc1[nH]c(=O)[nH]c(=O)c1NC(=O)CSc1ncccc1-c1nc2ccccc2[nH]1	none
COc1ccccc1Oc1ccc(-c2cnc3ccccc3n2)cc1[N+](=O)[O-]	none (no result: INS promoter inh, Ins promoter up)
Cc1ccc(NC(=O)C(C)N2C(=O)C3C4CC(C(Br)C4Br)C3C2=O)cc1 (stereo not given)	none (no result: INS promoter inh)
CCN(CC)CC(=O)N1c2ccccc2Oc2c(c(=O)n(C)c(=O)n2C)C1c1cccc([N+](=O)[O-])c1 (stereo not given)	none (no result: PKD1 inh, Autophagy HCS, INS promoter inh, Arbovirus anti)
Cc1nc2nc3c(c(=O)n2[nH]1)CCC3	none
CCCn1cnc2c(cnn2-c2ccc(F)cc2)c1=O	Autophagy HCS active (no result: Ins promoter up)
COc1ccccc1NC(=O)CSc1nnc(C2CCCCC2)o1	none (no result: Ins promoter up)
COc1ccc(OCC(=O)Nc2ccccc2C(=O)NC(C)C)cc1	none (no result: INS promoter inh)
Cc1cc2nc(=O)c(/C=C3\C=Nc4ccccc43)c(N)n2o1	none (no result: PKD1 inh, Autophagy HCS, INS promoter inh, Ins promoter up, Arbovirus anti)
O=C(/C=C/c1ccc(F)cc1)NCc1ccco1	none
CS(=O)(=O)c1nsc2nc(=O)c(/C=C3\C=Nc4ccccc43)c(N)n12	Arbovirus anti 46
CCn1c2ccccc2c2cc(/C=N/n3cnnc3)ccc21	Autophagy HCS active (no result: INS promoter inh)
O=C(NC1CCN(Cc2ccccc2)CC1)c1cccc(S(=O)(=O)Nc2cc(C(F)(F)F)ccc2Cl)c1	Arbovirus anti 33
COc1ccccc1Nc1nc(Cl)c(C=O)s1	Ins promoter up 3.2 (no result: INS promoter inh)
O=C1Nc2ccc(Br)cc2C1(O)Cc1ccccn1 (stereo not given)	none
COc1ccc(-c2nnc(SCC(=O)c3ccc(C)o3)o2)cc1	none
Cc1ccc(/C=C/c2nc3ccccc3[nH]2)o1	INS promoter inh 71
O=C(c1ccc2c3c(cccc13)CC2)C1CCCN(Cc2ccccn2)C1 (stereo not given)	none (no result: INS promoter inh)
Cc1ccc2c(c1)c1c(n2CC(O)Cn2c(C)nc3ccccc32)C(=O)CCC1 (stereo not given)	Arbovirus anti 37 (no result: INS promoter inh)
Cc1cc2nc(/C=C/c3nc4cc(C)c(C)cc4[nH]3)[nH]c2cc1C	none (no result: PKD1 inh, Autophagy HCS, INS promoter inh, Arbovirus anti)
CC(=O)Nc1ccc2nc(NC(=O)COc3ccc([N+](=O)[O-])cc3)sc2c1	none (no result: INS promoter inh)
COc1ccc(-c2nc(NC(=O)c3n[nH]c(=O)c4ccccc34)sc2C)cc1	Arbovirus anti 44
CCN(CCn1cccn1)C(=O)CC1C(=O)NCCN1Cc1ccc(OC)c(OC)c1 (stereo not given)	Autophagy HCS active
COc1ccc(-c2n[nH]c3c2C(c2ccc(OC)c(OC)c2)N(c2ccccc2)C3=O)cc1 (stereo not given)	INS promoter inh 69.4 (no result: Ins promoter up)
Nc1nonc1C(=O)NCCNCc1c(OCc2ccccc2F)ccc2ccccc12	none (no result: Ins promoter up)
CCC1COC(c2cccn2Cc2ccccc2Cl)=N1 (stereo not given)	Autophagy HCS active (no result: INS promoter inh)
CN(C)c1cccc(C(=O)OCC(=O)Nc2ccccc2Cl)c1	INS promoter inh 75
Cc1cccc(NC(=O)COC(=O)c2cccc3c2C(=O)c2ccccc2C3=O)c1C	none (no result: INS promoter inh)
Cc1cc(N2CCN(C)CC2)ccc1NC(=O)c1c2c(nc3ccccc13)CCN(Cc1ccccc1)C2	Autophagy HCS inconclusive
CCOC(=O)c1cnc2c(C(=O)OCC)cnn2c1N	none (no result: PKD1 inh, Autophagy HCS, INS promoter inh, Arbovirus anti)
Cc1ccccc1NC(=O)C1(NC(=O)c2cccc(N3C(=O)CSC3c3ccccc3)c2)CCCCC1 (stereo not given)	none
Cc1ccc(-n2c(C)nc3oc4ccccc4c(=O)c3c2=O)cc1	Ins promoter up 3.9
CC(C)OC(=O)c1c2c(n3ccccc13)C(=O)c1ccccc1C2=O	Ins promoter up 11.7 (no result: INS promoter inh)
O=c1[nH]c2ccc(F)cc2[nH]c1=O	Autophagy HCS active (no result: INS promoter inh)
CCOC(=O)c1c(N2C(=O)Nc3ccccc3N2O)sc2c1CCCCC2	none
CC1CN(c2cc(-c3ccccc3)c3ccccc3n2)CC(C)O1 (stereo not given)	none
CC1=C(C#N)C(/C=N/OCc2ccc(Cl)cc2)CC(=O)N1 (stereo not given)	INS promoter inh 83
CC1=C([N+](=O)[O-])C(c2ccccc2)C2=C(N1)c1ccccc1C2=O (stereo not given)	Autophagy HCS active
CCc1nn(-c2ccccc2)c(N)c1C#N	INS promoter inh 60.0
COC(=O)C(NC(C)=O)(Nc1ccc(Br)cc1)C(=O)OC	none
O=c1c2[nH]c3ccccc3c2ncn1CCCn1ccnc1	none
Cc1ccccc1NCC(=O)N/N=C/c1c[nH]c2ccccc12	Ins promoter up 4 (no result: INS promoter inh)
Cc1ccc(C)c(S(=O)(=O)N2CCN(C(C)C(=O)Nc3ccccc3-c3ccccc3)CC2)c1 (stereo not given)	Arbovirus anti 32
CCCNC(=O)NC(C)C12CC3CC(CC(C3)C1)C2 (stereo not given)	none (no result: Ins promoter up)
Cc1ccc(-c2c(C)c(-c3ccc(F)cc3)nc(N)c2C#N)o1	none (no result: INS promoter inh)
CCN(C(=O)CSc1nnc(C)n1Cc1ccccc1)C1CCS(=O)(=O)C1 (stereo not given)	Autophagy HCS active (no result: INS promoter inh)
Cc1noc(C)c1S(=O)(=O)N1CCC(C(=O)N2CCN(C3CCCC3)CC2)CC1	Ins promoter up 3 (no result: INS promoter inh)
COC(=O)c1ccc2c(=O)n(Cc3ccc(C(=O)NCCCN4CCC(C)CC4)cc3)c(=S)[nH]c2c1	none (no result: INS promoter inh, Ins promoter up)
CCOC(=O)c1cc(C(=O)OCC)c(=O)[nH]c1C	none
Cc1cccc(-n2cc[nH]c2=S)c1	none
Cn1cnc([N+](=O)[O-])c1SCC(O)CN1CCCCC1 (stereo not given)	Autophagy HCS active (no result: INS promoter inh)
COC(=O)c1ccc(CSc2nc(-c3ccc(OC)cc3)nc3c2c(=O)n(C)c(=O)n3C)o1	Autophagy HCS active (no result: Ins promoter up, Arbovirus anti)
Cn1cnc([N+](=O)[O-])c1SCC(=O)NN	none (no result: PKD1 inh, Autophagy HCS, INS promoter inh, Arbovirus anti)
COc1cc(C(=O)NC(CCSC)C(=O)OCC(=O)NC(=O)C2CCCCC2)cc(OC)c1OC (stereo not given)	none
N#C/C(=C\c1cn(CCOc2ccccc2F)c2ccccc12)C(=O)NCc1cccs1	Autophagy HCS active
COC(=O)c1c(N2C(=O)Nc3ccccc3N2O)sc2c1CCCC2	INS promoter inh 69
COc1ccc(OC)c(C2C3CN(C(C)C)CC=C3C(C#N)=C(N)C2(C#N)C#N)c1 (stereo not given)	Autophagy HCS active, Ins promoter up 17.1
CC(=O)Nc1ccc(C(=O)Nc2nc(-c3cccnc3)cs2)cc1	none (no result: INS promoter inh)
Cn1cc(/C=C2\SC(=S)N(NC(=O)c3cccc(Cl)c3)C2=O)c2ccccc21	Ins promoter up 7.3 (no result: PKD1 inh, Autophagy HCS, INS promoter inh, Arbovirus anti)

Bioassay records (PubChem BioAssay)
